Like-named read-outs stand apart in the source and are kept apart here.
Assays:
r(CCUG)12–MBNL1 complex = experiment: TR-FRET assay measuring disruption of a preformed r; assay type: biochemical; conditions: read-out: IC50 for disrupting the r(CCUG)12–MBNL1 complex, in vitro
Method in brief: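 5′-Biotinylated r(CCUG)12 was folded at 60 °C for 5 min in 20 mM HEPES pH 7.5 with KCl and NaCl. It was then brought into assay buffer with 2 mM MgCl2, 2 mM CaCl2, 5 mM DTT, 0.1% BSA and 0.5% Tween-20. MBNL1-His6 was added (final 60 nM protein, 80 nM RNA) for 15 min, then varying compound concentrations for 15 min. Streptavidin-XL665 (40 nM) and anti-His6-Tb (0.44 ng/μL) were added for 30 min at room temperature. The F545/F665 ratio, with excitation at 345 nm, was fitted to a Hill equation.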

IR exon 11 splicing = assay type: cell-based; conditions: DM2 patient-derived fibroblasts; for rescue of IR exon 11 splicing (percent rescue): 1 μM
Method in brief: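 DM2 patient-derived fibroblasts were treated at ~40% confluency in 6-well plates for 48 h. About 1 μg of total RNA was reverse transcribed. PCR ran 35 cycles (95/58/72 °C), and products were resolved on a 2% agarose gel, stained with ethidium bromide and quantified. Percent rescue = (untreated DM2 exclusion − treated exclusion)/(untreated DM2 exclusion − untreated WT exclusion) × 100.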

[1] = system: RNA containing a single 2 × 2 CU/UC internal loop, r(5′-GACAGCCUGCUGUC-3′); experiment: NMR spectroscopy; assay type: binding; conditions: for shifts of RNA H6 and H8 proton resonances in 1D NMR: RNA with one 2×2 CU/UC internal loop; for binding to the RNA by waterLOGSY spectra: positive phase signals in the presence of RNA, 20:1 compound:RNA
Method in brief: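 1D spectra were run on 100 μM RNA in D2O with compound titrated at 0.5–2.0 molar ratios. WaterLOGSY used 300 μM compound alone or with 15 μM RNA in H2O/5% D2O, phased so non-binders give negative NOEs. All spectra at 25 °C.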

CNBP intron 1 [2] = experiment: CNBP intron 1 abundance by RT-qPCR in DM2 patient-derived fibroblasts; assay type: cell-based; conditions: doses of 5 and 1 μM
Method in brief: (§1)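 DM2 patient-derived fibroblasts were grown in DMEM/high glucose with 20% FBS at 37 °C and 5% CO2. Cells in 6-well plates were treated in growth medium at 40% confluency for 48 h. About 1 μg of total RNA was reverse transcribed, then run in SYBR Green qPCR. Abundance was normalized to GAPDH across 2 independent experiments.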

[3] = system: DM2 patient-derived fibroblasts; experiment: Cell viability; assay type: cell-based; conditions: 5 μM, 48 h
Method in brief: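 Cells were treated in 96-well plates for 48 h. CellTiter-Glo reagent was added, plates sat 10 min at room temperature, and luminescence was read. n = 6 replicates in one independent experiment.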

CNBP intron 1 [4] = experiment: CNBP intron 1 levels in wild-type fibroblasts; assay type: cell-based
Method in brief: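 Wild-type donor fibroblasts (GM07492) were grown in MEM with 10% FBS and Glutagro at 37 °C and 5% CO2. Cells were treated at 40% confluency for 48 h. About 1 μg of total RNA was reverse transcribed and run in SYBR Green qPCR. Relative abundance was normalized to GAPDH.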

CNBP mature mRNA = CNBP mature mRNA levels by RT-qPCR in DM2 patient-derived fibroblasts; assay type: cell-based
Method in brief: as §1

MAP4K4 exon 22a splicing = experiment: MAP4K4 exon 22a splicing; assay type: cell-based; conditions: NOVA-dependent splicing event
IR exon 11 inclusion = IR exon 11 inclusion in wild-type fibroblasts; assay type: cell-based
Method in brief: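 Wild-type donor fibroblasts (GM07492) were grown in MEM with 10% FBS and treated at ~40% confluency for 48 h. About 1 μg of total RNA was reverse transcribed. PCR ran 35 cycles (95 °C 30 s, 58 °C 30 s, 72 °C 1 min). Products were separated on a 2% agarose gel, stained with ethidium bromide, and percent exon 11 exclusion was quantified by densitometry.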

[5] = system: r(CCUG)exp–MBNL1 nuclear foci; assay type: cell-based; conditions: 5 μM, DM2 patient-derived fibroblasts; untreated 7 ± 1
[6] = molecular target: base-paired RNA that does not contain internal loops; experiment: Microscale thermophoresis; assay type: binding; conditions: read-out: Kd for base pair control RNA; MST
Method in brief: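 Cy5-labelled base-paired control RNA, GCG(CCUG)7(GCAG)5CGC, was used at 5 nM in 8 mM Na2HPO4 pH 7.0, 185 mM NaCl and 1 mM EDTA, folded at 60 °C for 5 min. It was mixed with 1:1 serial compound dilutions (0.05% Tween-20 final) and held 30 min at room temperature. MST settings: 80% power, 30 s laser-on. Kd came from a quadratic fit, averaged over two independent experiments.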

Structure (SMILES) | IC50 (r(CCUG)12–MBNL1 complex) | shifts of RNA H6 and H8 proton resonances in 1D NMR [1] | binding to the RNA by waterLOGSY spectra [1] | further results
Cc1ccc2nc(Nc3ccc4nc(NCC(C)C)sc4c3)nc(NCCCO)c2c1 [compound 73, 3-((2-((2-(isobutylamino)benzo[d]thiazol-6-yl)amino)-6-methylquinazolin-4-yl)amino)propan-1-ol] | < 5 µM | – | – | –
OCCCNc1nc(Nc2ccc3c(c2)OCCO3)nc2ccccc12 [compound 7, 3-((2-((2,3-dihydrobenzo[b][1,4]dioxin-6-yl)amino)quinazolin-4-yl)amino)propan-1-ol] | – | Significant shifts in resonances | bound to the RNA | rescue of IR exon 11 splicing (percent rescue) (IR exon 11 splicing; 48 h): 12 ± 5%
Cc1ccc2nc(Nc3ccc4nc(NC5CCN(Cc6ccccc6)CC5)sc4c3)nc(NCCCO)c2c1 [compound 71, 3-((2-((2-((1-benzylpiperidin-4-yl)amino)benzo[d]thiazol-6-yl)amino)-6-methylquinazolin-4-yl)amino)propan-1-ol] | < 5 µM | – | – | –
Cc1ccc2nc(Nc3ccc4nc(C)sc4c3)nc(NCCCO)c2c1 [compound 63, 3-((6-methyl-2-((2-methylbenzo[d]thiazol-6-yl)amino)quinazolin-4-yl)amino)propan-1-ol] | 2.2 ± 0.5 µM | – | – | abundance of CNBP intron 1 (CNBP intron 1 [2]): significantly reduced; toxicity in DM2 patient-derived fibroblasts [3]: no toxicity; effects on CNBP intron 1 levels (CNBP intron 1 [4]): no effects were observed; levels of CNBP mature mRNA (CNBP mature mRNA): did not affect; rescue of IR exon 11 splicing (percent rescue) (IR exon 11 splicing; 48 h): 33 ± 5%; rescue of IR exon 11 splicing (IR exon 11 splicing; 5 μM, 48 h): significantly improved IR splicing; effect on MAP4K4 exon 22a splicing (MAP4K4 exon 22a splicing): did not affect; effect on IR exon 11 inclusion (IR exon 11 inclusion): did not affect; number of r(CCUG)exp–MBNL1 nuclear foci per cell [5]: 5 ± 0.5; Kd [6]: > 20 µM
Cc1ccc2nc(Nc3ccc4nc(N5CCN(C)CC5)sc4c3)nc(NCCCO)c2c1 [compound 82, 3-((6-methyl-2-((2-(4-methylpiperazin-1-yl)benzo[d]thiazol-6-yl)amino)quinazolin-4-yl)amino)propan-1-ol] | < 5 µM | – | – | –
COc1ccc(Nc2nc(NCCCO)c3ccccc3n2)cc1 [compound 3] | – | Significant shifts in resonances | bound to the RNA | –
Cc1ccc2nc(Nc3ccc4nc(NCCN(C)C)sc4c3)nc(NCCCO)c2c1 [compound 79, 3-((2-((2-((2-(dimethylamino)ethyl)amino)benzo[d]thiazol-6-yl)amino)-6-methylquinazolin-4-yl)amino)propan-1-ol] | < 5 µM | – | – | toxicity in DM2 patient-derived fibroblasts [3]: no toxicity; rescue of IR exon 11 splicing (IR exon 11 splicing; any concentration studied): did not significantly rescue splicing
Cc1ccc2nc(Nc3ccc4nc(N5CCOCC5)sc4c3)nc(NCCCO)c2c1 [compound 72, 3-((6-methyl-2-((2-morpholinobenzo[d]thiazol-6-yl)amino)quinazolin-4-yl)amino)propan-1-ol] | < 5 µM | – | – | –
CN(C)c1ccc(Nc2nc(NCCCO)c3ccccc3n2)cc1 [compound 4] | – | Significant shifts in resonances | bound to the RNA | –
CC(=O)Nc1ccc(Nc2nc(NCC3CCCO3)c3ccccc3n2)cc1 (centres unmarked) [compound 5] | – | Significant shifts in resonances | bound to the RNA | –
Cc1ccc2nc(Nc3ccc4nc(NCCN5CCOCC5)sc4c3)nc(NCCCO)c2c1 [compound 74, 3-((6-methyl-2-((2-((2-morpholinoethyl)amino)benzo[d]thiazol-6-yl)amino)quinazolin-4-yl)amino)propan-1-ol] | < 5 µM | – | – | –
Cc1ccc2nc(Nc3ccc4nc(NCC(C)(C)O)sc4c3)nc(NCCCO)c2c1 [compound 78, 3-((2-((2-((2-hydroxy-2-methylpropyl)amino)benzo[d]thiazol-6-yl)amino)-6-methylquinazolin-4-yl)amino)propan-1-ol] | < 5 µM | – | – | toxicity in DM2 patient-derived fibroblasts [3]: no toxicity; rescue of IR exon 11 splicing (IR exon 11 splicing; 5 μM, 48 h): significantly improved IR splicing
Cc1ccc2nc(Nc3ccc4c(c3)OCCO4)nc(NCCCO)c2c1 [compound 58, 3-((2-((2,3-dihydrobenzo[b][1,4]dioxin-6-yl)amino)-6-methylquinazolin-4-yl)amino)propan-1-ol] | 12.7 ± 0.2 µM | – | – | –

— publication PMC8883746 (Journal of medicinal chemistry, 2021)
